Measured values published in PMC11094421 (Clinical Cancer Research, 2024).

Key:
[1] = system: ATM^mut non–small cell lung cancer (NSCLC) xenograft model; details: monotherapy; Supplementary Fig. S1; cited from earlier work
[2] = system: ARID1A^mut gastric cancer xenograft model; details: monotherapy; Supplementary Fig. S1; cited from earlier work
[3] = system: patients with advanced solid tumors; assay: Objective response according to RECIST v1.1; format: in vivo, human
In short: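 Investigator-assessed objective response per RECIST v1.1, based on change in the sum of longest diameters of target lesions. Patients received the test compound once or twice daily on continuous or intermittent schedules.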

[4] = Dose-limiting toxicities, MTD and RDE; format: in vivo, human
In short: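 Patients with metastatic or locally advanced unresectable solid tumors received test compound alone, fasting, QD from 5 mg upward, plus 2 weeks on/1 week off and 150 mg BID 4 days on/3 days off schedules. The DLT window was 21 days with a 30% target DLT rate. A Bayesian 2-parameter logistic model with overdose control and a schedule covariate gave posterior DLT probabilities (mean, percentiles). Analysis set N = 52.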

[5] = Treatment-emergent adverse events, first-in-human dose-escalation study; format: in vivo
In short: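 Safety set comprised all patients given ≥1 dose (N = 55; 5–270 mg, QD or BID schedules). TEAEs were counted from the first dose until 30 days after the last. Baseline was the last value before the first dose.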

[6] = system: circulating tumor DNA; assay: Molecular response in plasma ctDNA; format: in vivo, human
[7] = Noncompartmental PK of tuvusertib in plasma; format: in vivo, human
[8] = system: xenograft models of BRCA^mut high-grade serous ovarian cancer; details: monotherapy and combination with niraparib; cited from earlier work
[9] = system: immune cell subsets; assay: Immunophenotyping of whole blood by flow cytometry; format: in vivo, human; details: doses ≥130 mg, on-treatment period; full recovery during treatment breaks
[10] = lartesertib, niraparib, cisplatin, gemcitabine, irinotecan; preclinical; cited from earlier work

Cn1cncc1-c1c(F)cncc1NC(=O)c1c(N)nn2cc(F)cnc12 [Tuvusertib]
antitumor activity [1]: antitumor activity as monotherapy
antitumor activity [2]: antitumor activity as monotherapy
patients with stable disease (RECIST v1.1) ([3]; 15 patients, all doses): 27%
duration of disease stabilization ([3]; patient with unconfirmed partial response, 150 mg BID 4 days on/3 days off): 9 months
DLT anemia requiring blood transfusion ([4]; 130 mg QD): 1/8
DLT anemia requiring blood transfusion ([4]; 150 mg BID 4 days on/3 days off): 3/4
DLT anemia requiring blood transfusion ([4]; 180 mg QD): 3/10
median estimated DLT probability ([4]; 180 mg QD continuously): 23%
upper boundary of the one-sided 95% credible interval of DLT probability ([4]; 180 mg QD continuously): 37%
DLT anemia requiring blood transfusion ([4]; 220 mg QD 2 weeks on/1 week off): 2/6
DLT anemia requiring blood transfusion ([4]; 270 mg QD): 1/4
DLT upper gastrointestinal hemorrhage and decreased platelet counts (one each) ([4]; 270 mg QD): 2/4
patients who experienced DLTs ([4]; as assessed by the SMC, observation period 21 days): Eleven
median estimated DLT probability ([4]; intermittent 2 weeks on/1 week off schedule, no MTD formally established): < 20%
DLTs that were events of anemia requiring blood transfusion ([4]; of eleven patients with DLTs): 10
Anemia TEAE ([5]; Any grade, all doses, N = 55): 39 (71) n (%)
Constipation TEAE ([5]; Any grade, all doses, N = 55): 13 (24) n (%)
Fatigue TEAE ([5]; Any grade, all doses, N = 55): 22 (40.0) n (%)
Nausea TEAE ([5]; Any grade, all doses, N = 55): 34 (62) n (%)
Vomiting TEAE ([5]; Any grade, all doses, N = 55): 21 (38) n (%)
Anemia TEAE ([5]; Grade ≥3, all doses, N = 55): 20 (36) n (%)
Constipation TEAE ([5]; Grade ≥3, all doses, N = 55): 0 n (%)
Fatigue TEAE ([5]; Grade ≥3, all doses, N = 55): 1 (2) n (%)
Nausea TEAE ([5]; Grade ≥3, all doses, N = 55): 0 n (%)
Vomiting TEAE ([5]; Grade ≥3, all doses, N = 55): 3 (6) n (%)
treatment-related AE anemia ([5]; across all dose levels): 67%
treatment-related AE fatigue ([5]; across all dose levels): 38%
treatment-related AE vomiting ([5]; across all dose levels): 33%
TEAEs assessed as related to tuvusertib ([5]; all doses): 87%
abnormal ECG readings, vital signs, high-grade laboratory abnormalities ([5]; all doses): No clinically significant abnormal ECG readings, vital signs or high-grade laboratory abnormalities were observed
patients who experienced at least one TEAE ([5]; all doses): 95%
Any grade ≥3 TEAE ([5]; all doses, N = 55): 26 (47) n (%)
Any serious TEAE ([5]; all doses, N = 55): 15 (27) n (%)
Grade ≥3 TEAE related to tuvusertib ([5]; all doses, N = 55): 19 (35) n (%)
Serious TEAE related to tuvusertib ([5]; all doses, N = 55): 3 (6) n (%)
TEAE leading to permanent tuvusertib discontinuation ([5]; all doses, N = 55): 3 (6) n (%)
TEAE leading to temporary tuvusertib discontinuation ([5]; all doses, N = 55): 26 (47) n (%)
TEAEs related to tuvusertib ([5]; all doses, N = 55): 48 (87) n (%)
Any TEAE ([5]; all doses, N = 55, safety analysis set): 52 (95) n (%)
constipation TEAE of any grade ([5]; at the MTD (n = 11)): 36%
nausea TEAE of any grade ([5]; at the MTD (n = 11)): 55%
vomiting TEAE of any grade ([5]; at the MTD (n = 11)): 36%
grade ≥3 TEAE anemia ([5]; at the RDE): none seen
nausea TEAE of any grade ([5]; at the RDE (n = 7)): 71%
anemia TEAE of any grade ([5]; overall): 71%
fatigue TEAE of any grade ([5]; overall): 40%
grade ≥3 TEAE lymphocyte count decreased ([5]; overall): 7%
grade ≥3 TEAE neutrophil count decreased ([5]; overall): 7%
nausea TEAE of any grade ([5]; overall): 62%
grade ≥3 TEAE anemia ([5]; overall, majority at doses ≥ MTD): 36%
Grade ≥4 platelet count decreased ([5]; reported at dose levels exceeding the MTD): 4%
Complete MRs for any mutations ([6]; ARID1A): 2/8
Complete MRs for any mutations ([6]; ATRX): 2/5
Complete MRs for any mutations ([6]; BRCA1/2): 2/11
Complete MRs for any mutations ([6]; DAXX): 2/3
MRs by tumor type ([6]; breast cancer, 1/3): 33%
MRs by tumor type ([6]; other tumor types, 4/21): 19%
MRs by tumor type ([6]; ovarian cancer, 5/10): 50%
MRs observed (patients) ([6]; patients treated with more than 130 mg QD, 14/37): 38%
patients showing a reduction in sum of tumor diameter ([6]; patients with MRs, 7/14): 50%
patients showing a reduction in sum of tumor diameter ([6]; patients without MRs, 8/33): 24%
MRs observed (patients) ([6]; the 10 patients who received lower doses): none
dose proportionality of exposure ([7]; 5 to 270 mg): approximately dose proportional up to 180 mg QD and slightly more than proportional at higher doses
PK steady-state conditions achieved ([7]; cycle 1): ≤ 8 days
half-life ([7]; human, plasma, oral): 1.2 to 5.6 h
Tmax ([7]; human, plasma, po): 0.5 to 3.5 h
antitumor activity [8]: antitumor activity as monotherapy and in combination with the PARP inhibitor niraparib
monocytes and NK cell subsets [9]: Transient decreases
synergy with other DDR-targeting treatments and DNA-damaging agents [10]: pronounced synergy
